From ChEMBL document CHEMBL1146753, “Tetrahydroisoquinolines as subtype selective estrogen agonists/antagonists” (Bioorg Med Chem Lett, 2004) come the findings set out here.

The target of one assay is T1, Estrogen receptor (Homo sapiens, UniProt P03372).
T1 sequence (P03372 whole entry): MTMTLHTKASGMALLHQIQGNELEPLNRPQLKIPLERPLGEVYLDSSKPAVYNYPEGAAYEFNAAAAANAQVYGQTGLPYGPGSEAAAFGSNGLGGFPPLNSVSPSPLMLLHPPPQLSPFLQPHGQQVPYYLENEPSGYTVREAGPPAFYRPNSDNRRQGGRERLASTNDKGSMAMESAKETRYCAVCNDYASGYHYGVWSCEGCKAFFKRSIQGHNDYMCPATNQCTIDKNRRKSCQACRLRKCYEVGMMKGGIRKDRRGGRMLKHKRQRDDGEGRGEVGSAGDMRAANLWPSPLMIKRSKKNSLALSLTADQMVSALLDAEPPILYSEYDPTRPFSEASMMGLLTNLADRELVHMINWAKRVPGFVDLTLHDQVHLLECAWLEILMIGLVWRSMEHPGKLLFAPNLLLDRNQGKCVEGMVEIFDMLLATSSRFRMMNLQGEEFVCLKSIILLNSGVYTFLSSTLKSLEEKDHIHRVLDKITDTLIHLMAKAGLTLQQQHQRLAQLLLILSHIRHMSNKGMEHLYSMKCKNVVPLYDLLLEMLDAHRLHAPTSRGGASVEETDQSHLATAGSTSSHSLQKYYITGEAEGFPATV
Briefly: In vitro concentration required to inhibit [3H]estradiol binding to human estrogen receptor alpha expressed in 293T cells. It counts as cell-based.

In the next assay the target is Estrogen receptor beta (Homo sapiens, UniProt Q92731). Briefly: In vitro concentration required to inhibit [3H]estradiol binding to human estrogen receptor beta expressed in 293T cells. Type of assay: cell-based. In short, it runs like this: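 Increasing competitor concentrations from DMSO stocks. Incubated 16 h at 4 °C. Dextran-coated charcoal for 15 min at room temperature, then centrifuged. Supernatant counted by scintillation. Means of ≥3 experiments.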
Chain of Estrogen receptor beta (Q92731 whole entry): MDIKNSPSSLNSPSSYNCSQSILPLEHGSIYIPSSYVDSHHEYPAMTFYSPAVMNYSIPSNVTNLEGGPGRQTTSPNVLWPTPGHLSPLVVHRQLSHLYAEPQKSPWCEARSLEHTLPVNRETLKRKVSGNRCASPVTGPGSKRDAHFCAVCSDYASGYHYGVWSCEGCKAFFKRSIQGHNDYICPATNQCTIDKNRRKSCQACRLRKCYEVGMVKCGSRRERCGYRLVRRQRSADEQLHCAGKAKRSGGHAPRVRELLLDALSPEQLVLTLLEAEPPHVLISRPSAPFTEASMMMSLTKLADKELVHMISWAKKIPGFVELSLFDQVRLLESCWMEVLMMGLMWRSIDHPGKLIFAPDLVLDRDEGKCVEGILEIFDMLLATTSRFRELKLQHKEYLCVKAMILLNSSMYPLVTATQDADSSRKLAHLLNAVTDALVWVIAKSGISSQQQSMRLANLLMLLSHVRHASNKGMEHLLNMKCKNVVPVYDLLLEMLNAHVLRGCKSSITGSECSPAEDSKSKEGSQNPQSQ

In assay [1] the test system is MCF7. Nature of the assay: Percent inhibition of antagonistic activity in MCF-7 cell lines derived from breast tumors that predominantly express ER-alpha. Type of assay: functional, Homo sapiens.
The test system of assay [2] is MCF7. Nature of the assay: Inhibitory concentration required for antagonistic activity in MCF-7 cell lines derived from breast tumors that predominantly express ER-alpha. It counts as functional, cell-based. The conditions noted are these: Homo sapiens.
The subject of assay [3] is MCF7. Briefly: Percent agonistic activity in MCF-7 cell lines derived from breast tumors that predominantly express ER-alpha. It counts as functional, Homo sapiens. In short, it runs like this: (§1)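 MCF7 cells plated at 6000/well in IMDM with 5% FBS and attached overnight. Steroid-depleted over 48 h with two changes of medium containing 5% charcoal-dextran stripped FBS. Compounds given as log dilutions from 10^-13 to 10^-6 M in 0.1% DMSO, 8 replicate wells each. Medium and compound renewed at day 4. DNA content measured by Hoechst 33258 after 7 days total exposure.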

The subject of assay [4] is MCF7. Nature of the assay: Effective concentration required for agonistic activity in MCF-7 cell lines derived from breast tumors that predominantly express ER-alpha. It counts as functional, cell-based. Conditions: Homo sapiens. In short, it runs like this: as §1

By IC50 is commonly meant the concentration needed to halve the response being measured. A lower IC50 goes with inhibition by little substance. Usually Inhibition stands for the relative decrease from the control value, in per cent. One may read the EC50 as the concentration giving half of the maximal effect. Low readings indicate a more potent agent, high ones a less potent agent.

In the case of `O=C(N1CCc2cc(O)ccc2C1c1ccc(Br)cc1)C(F)(F)F` (stereo unspecified), the IC50 on Estrogen receptor turned out to be 165 nM; on Estrogen receptor beta it was 22 nM.

Consider `Oc1ccc2c(c1)CCN(c1ccccc1)C2Cc1ccccc1` (stereo unspecified), for which the IC50 on Estrogen receptor turned out to be 6.7 nM; at Estrogen receptor beta, 66.4 nM.

In the case of `Oc1ccc2c(c1)CCN(c1ccccc1)C2c1ccc(OCCN2CCCC2)cc1` (stereo unspecified), the IC50 at Estrogen receptor is 11.5 nM; at Estrogen receptor beta, 22.2 nM.

`O=C(c1ccccc1)N1CCc2cc(O)ccc2C1c1ccc(OCCN2CCCC2)cc1` (stereo unspecified): the IC50 at Estrogen receptor is 562 nM; at Estrogen receptor beta it was 2250 nM.

Take `O=S(=O)(c1ccc2ccccc2c1)N1CCc2cc(O)ccc2C1c1ccc(OCCN2CCCC2)cc1` (stereo unspecified): the IC50 turned out to be 112 nM at Estrogen receptor and 1080 nM at Estrogen receptor beta.

In the case of `Oc1ccc2c(c1)CCN(c1ccccc1)C2c1cccs1` (stereo unspecified), the figures for the IC50 on Estrogen receptor and on Estrogen receptor beta were 50 nM and 26.3 nM, respectively.

Turning to `O=C(N1CCc2cc(O)ccc2C1c1ccccc1)C(F)(F)F` (stereo unspecified), the IC50 stood at 235 nM on Estrogen receptor and 27.4 nM on Estrogen receptor beta.

As to `O=C(N1CCc2cc(O)ccc2[C@@H]1c1ccc(O)cc1)C(F)(F)F`, the IC50 on Estrogen receptor and at Estrogen receptor beta was greater than 3200 nM throughout.

Molecule `Cc1ccc(S(=O)(=O)N2CCc3cc(O)ccc3C2c2ccc(OCCN3CCCC3)cc2)cc1` (stereo unspecified) registered an Inhibition with MCF7 [1] of 66%. In addition, the IC50 with MCF7 [2] stood at 29.8 nM; at Estrogen receptor, 24.8 nM; on Estrogen receptor beta, 71.2 nM.

`Oc1ccc2c(c1)CCN(c1ccccc1)C2C1CCCCC1` (stereo unspecified) gave an Activity in the assay with MCF7 [3] of 93%. Also, the IC50 at Estrogen receptor was determined as 29.8 nM; at Estrogen receptor beta, 99 nM. The same molecule gave an EC50 in the assay with MCF7 [4] of 11.1 nM.

Turning to `O=S(=O)(c1ccccc1)N1CCc2cc(O)ccc2C1c1ccc(OCCN2CCCC2)cc1` (stereo unspecified), the IC50 came to 5.2 nM on Estrogen receptor and 18.5 nM on Estrogen receptor beta.

Take `O=S(=O)(c1ccccc1)N1Cc2cc(O)ccc2C(c2ccc(O)cc2)C1` (stereo unspecified): the IC50 on Estrogen receptor was 120 nM; at Estrogen receptor beta it was 41.7 nM.

`O=C(N1CCc2cc(O)ccc2C1c1ccc(OCCN2CCCC2)cc1)C(F)(F)F` (stereo unspecified) gave an Inhibition with MCF7 [1] of 83%. Further, the IC50 in the assay on MCF7 [2] came to 86.6 nM; on Estrogen receptor, 28.7 nM; on Estrogen receptor beta it was 93.3 nM.

Turning to `Oc1ccc2c(c1)CCN(c1ccccc1)C2CC1CCCCC1` (stereo unspecified), the values for the IC50 at Estrogen receptor and on Estrogen receptor beta were 53.1 nM and 295 nM, respectively.

As for `CC(C)C1c2ccc(O)cc2CCN1c1ccccc1` (stereo unspecified), the IC50 on Estrogen receptor amounted to 42.7 nM; at Estrogen receptor beta it was 180 nM.

With `Oc1ccc2c(c1)CCN(c1ccccc1)C2c1ccccc1` (stereo unspecified), the values for the IC50 on Estrogen receptor and at Estrogen receptor beta were 30.7 nM and 48.8 nM, respectively.

As for `O=C(N1CCc2cc(O)ccc2C1c1cccs1)C(F)(F)F` (stereo unspecified), the IC50 at Estrogen receptor was determined as 385 nM; on Estrogen receptor beta, 63.5 nM.

For `CCCc1ccc(S(=O)(=O)N2CCc3cc(O)ccc3C2c2ccc(OCCN3CCCC3)cc2)cc1` (stereo unspecified), the IC50 on Estrogen receptor came out at 29.4 nM; at Estrogen receptor beta, 133 nM.

As for `Oc1ccc2c(c1)CCN(Cc1ccc3c(c1)OCO3)C2c1ccc(OCCN2CCCC2)cc1` (stereo unspecified), the half-inhibitory concentration (IC50) on Estrogen receptor stood at 9.2 nM; on Estrogen receptor beta, 220 nM.

As to `O=C(c1ccccc1)N1Cc2cc(O)ccc2C(c2ccc(O)cc2)C1` (stereo unspecified), the IC50 on Estrogen receptor came out at 160 nM; on Estrogen receptor beta, 27.9 nM.

In the assay with MCF7 [1], `O=S(=O)(c1cccc2ccccc12)N1CCc2cc(O)ccc2C1c1ccc(OCCN2CCCC2)cc1` (stereo unspecified) showed an Inhibition of 96%. Besides, the IC50 with MCF7 [2] was determined as 51.3 nM; at Estrogen receptor it was 5.6 nM; at Estrogen receptor beta it was 21.3 nM.

For the molecule `O=C(N1Cc2cc(O)ccc2C(c2ccc(O)cc2)C1)C(F)(F)F` (stereo unspecified), the IC50 at Estrogen receptor is 123 nM; at Estrogen receptor beta it was 11.4 nM.

Turning to `O=C(N1CCc2cc(O)ccc2[C@H]1c1ccc(O)cc1)C(F)(F)F`, the IC50 at Estrogen receptor turned out to be 53.6 nM; on Estrogen receptor beta, 8.9 nM.

For `CN(C)C(=O)/C=C/c1ccc(N2CCc3cc(O)ccc3C2c2ccccc2)cc1` (stereo unspecified), the values for the IC50 at Estrogen receptor and at Estrogen receptor beta were 8 nM and 8.7 nM, respectively.

On to `O=C(/C=C/c1ccc(N2CCc3cc(O)ccc3C2c2ccccc2)cc1)N1CCOCC1` (stereo unspecified), for which the results for the IC50 at Estrogen receptor and at Estrogen receptor beta were 5.9 nM and 4.8 nM, respectively.

Turning to `O=S(=O)(c1cccc2ccccc12)N1Cc2cc(O)ccc2C(c2ccc(O)cc2)C1` (stereo unspecified), the IC50 at Estrogen receptor is 28 nM; at Estrogen receptor beta, 10.7 nM.

As to `Oc1ccc(C2CN(Cc3ccccc3)Cc3cc(O)ccc32)cc1` (stereo unspecified), the IC50 on Estrogen receptor was 20.1 nM; on Estrogen receptor beta it was 13.1 nM.

Take `CCOC(=O)N1CCc2cc(O)ccc2C1c1ccc(OCCN2CCCC2)cc1` (stereo unspecified): the IC50 worked out at 44.3 nM on Estrogen receptor and 293 nM at Estrogen receptor beta.

Turning to `Oc1ccc2c(c1)CCN(Cc1ccccc1)C2c1ccc(OCCN2CCCC2)cc1` (stereo unspecified), the IC50 at Estrogen receptor was 4.7 nM; on Estrogen receptor beta it was 42.2 nM.
